We go through two compounds from ChEMBL document CHEMBL3621160, “Pseudosaccharin amines as potent and selective KV1.5 blockers” (Bioorg Med Chem Lett, 2015).

The target of data set [1] is Histamine H1 receptor (Homo sapiens) (UniProt P35367). Put plainly: Inhibition of human histamine H1 receptor at 10 uM relative to control. In outline: (§1)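 Screening panel of over 37 receptors and enzymes relevant to cardiovascular effects or toxicity. Each target was tested at a single concentration of 10 µM, with % activity reported.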
Histamine H1 receptor (Homo sapiens), sequence (P35367 whole entry): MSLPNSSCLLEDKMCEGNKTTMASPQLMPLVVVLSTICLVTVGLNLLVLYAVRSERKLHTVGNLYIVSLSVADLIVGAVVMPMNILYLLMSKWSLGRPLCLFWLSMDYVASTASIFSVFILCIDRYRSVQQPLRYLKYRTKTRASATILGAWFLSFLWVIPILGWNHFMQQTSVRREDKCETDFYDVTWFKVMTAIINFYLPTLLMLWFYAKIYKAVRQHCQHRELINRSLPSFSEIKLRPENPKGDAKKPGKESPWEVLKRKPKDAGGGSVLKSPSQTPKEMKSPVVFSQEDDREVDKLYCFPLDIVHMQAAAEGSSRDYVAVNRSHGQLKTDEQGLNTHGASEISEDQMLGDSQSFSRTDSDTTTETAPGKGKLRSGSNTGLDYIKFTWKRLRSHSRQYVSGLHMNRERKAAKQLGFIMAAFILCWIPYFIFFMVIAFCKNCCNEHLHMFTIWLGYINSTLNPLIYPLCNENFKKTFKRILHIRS
The target in data set [2] is Mu-type opioid receptor (Homo sapiens) (UniProt P35372). Kind of data set: Inhibition of human mu opioid receptor at 10 uM relative to control. In outline:
as §1

Data set [3] has as its target Glucocorticoid receptor (Rattus norvegicus) (UniProt P06536). Put plainly: Inhibition of rat glucocorticoid receptor at 10 uM relative to control. In outline: as §1
The species named for data set [4] is Rattus norvegicus. Kind of data set: Inhibition of rat N-methyl D-aspartate receptor phencyclidine binding site at 10 uM relative to control. In outline: (§2)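 Single-concentration screen at 10 µM across a panel of over 37 receptors and enzymes linked to cardiovascular effects or toxicity. Read-out is percent activity.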
The target in data set [5] is Adrenergic receptor alpha-2 (Rattus norvegicus) (UniProt P22086+P19328+P22909). Put plainly: Inhibition of rat alpha-2 adrenergic receptor at 10 uM relative to control. In outline: as §1
Data set [6] has as its target 5-hydroxytryptamine receptor 1B (Rattus norvegicus) (UniProt P28564). Put plainly: Inhibition of rat 5HT-1B receptor at 10 uM relative to control. Summed up:
as §1

The target of data set [7] is Progesterone receptor (Homo sapiens) (UniProt P06401). Put plainly: Inhibition of human progesterone B receptor at 10 uM relative to control. Summed up: as §1
Progesterone receptor (Homo sapiens), sequence (P06401 whole entry): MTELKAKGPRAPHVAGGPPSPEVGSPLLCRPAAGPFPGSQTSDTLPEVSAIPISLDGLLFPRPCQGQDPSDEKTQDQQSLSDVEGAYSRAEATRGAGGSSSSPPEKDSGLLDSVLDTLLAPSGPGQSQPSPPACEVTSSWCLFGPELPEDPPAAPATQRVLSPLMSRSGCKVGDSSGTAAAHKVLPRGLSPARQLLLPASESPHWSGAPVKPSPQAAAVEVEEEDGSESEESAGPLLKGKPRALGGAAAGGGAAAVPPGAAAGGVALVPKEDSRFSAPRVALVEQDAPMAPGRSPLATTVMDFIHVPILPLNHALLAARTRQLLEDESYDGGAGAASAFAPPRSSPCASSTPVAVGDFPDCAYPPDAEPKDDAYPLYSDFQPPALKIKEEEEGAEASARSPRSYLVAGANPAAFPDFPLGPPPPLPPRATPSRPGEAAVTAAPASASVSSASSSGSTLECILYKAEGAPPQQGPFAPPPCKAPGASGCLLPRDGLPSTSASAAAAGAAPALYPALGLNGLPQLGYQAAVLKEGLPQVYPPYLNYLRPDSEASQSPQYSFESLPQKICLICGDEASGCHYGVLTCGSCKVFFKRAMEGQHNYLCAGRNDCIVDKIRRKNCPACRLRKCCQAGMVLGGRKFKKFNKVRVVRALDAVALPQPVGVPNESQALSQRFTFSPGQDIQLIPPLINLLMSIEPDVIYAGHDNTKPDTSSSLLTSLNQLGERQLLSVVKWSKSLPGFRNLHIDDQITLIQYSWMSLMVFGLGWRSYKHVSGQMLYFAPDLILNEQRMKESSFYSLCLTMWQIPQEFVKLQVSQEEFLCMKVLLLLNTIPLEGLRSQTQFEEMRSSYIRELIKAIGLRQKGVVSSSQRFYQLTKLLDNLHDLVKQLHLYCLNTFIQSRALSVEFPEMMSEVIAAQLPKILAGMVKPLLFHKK
In data set [8] the target is Androgen receptor (Rattus norvegicus) (UniProt P15207). Put plainly: Inhibition of rat testosterone receptor at 10 uM relative to control. Summed up:
as §1

Data set [9] has as its target Potassium voltage-gated channel subfamily A member 5 (Homo sapiens, UniProt P22460). Put plainly: Inhibition of human KV1.5 expressed in mouse L929 cells assessed as decrease in ultrarapid potassium current amplitude. Type of data set: cell-based. Summed up: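 Potassium current block was measured in mouse fibroblast L929 cells expressing human KV1.5. IC50 values are means of 2-4 experiments.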

The species named for data set [10] is Homo sapiens. Put plainly: Inhibition of sodium channel (unknown origin) at 10 uM relative to control. Summed up: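 Calcium (ICa) and sodium (INa) currents were measured as percent inhibition at a single concentration of 10 µM. Values are means of 2-4 experiments.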
Data set [11] in a line: Half life in rat at 2 mg/kg administered as intra-arterial infusion for 10 mins and 5 mg/kg, po. Type of data set: ADME, organism-based. The settings on record: in vivo. In outline:
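Rats (3 per compound) received intra-arterial infusion over 10 min or oral gavage. Vehicle for both routes was 40% PEG 400, 40% water and 20% ethanol. Values are means of 3 animals.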

A short description of data set [12]: Volume of distribution at steady state in rat at 2 mg/kg administered as intra-arterial infusion for 10 mins and 5 mg/kg, po. The class given is ADME, organism-based. The following applies: in vivo, read-out: Vdss. In outline:
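Rat PK: 2.0 mg/kg by intra-arterial infusion over 10 min and 5.0 mg/kg by oral gavage, vehicle 40% PEG 400, 40% water, 20% ethanol for both routes; Vss from 3 animals, reported as mean.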

Data set [13] relates to Rattus norvegicus. Kind of data set: Induction of QT interval prolongation in rat at 3 mg/kg, iv administered as infusion for 5 mins by ECG analysis. The class given is functional. In outline: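 Rats were dosed at 3 mg/Kg. Block of IKur was read as the percent change in the ECG QT interval; mean blood pressure and plasma concentration were recorded alongside. Values are means of 2-4 experiments.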

The nature of data set [14]: Plasma concentration in rat at 3 mg/kg, iv administered as infusion for 5 mins. The class given is ADME, organism-based. Summed up: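 Rats were dosed at 3 mg/Kg. QT interval on ECG, mean blood pressure (% change) and plasma concentration were measured. Values are means of 2-4 experiments.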
Data set [15] is filed under the species Oryctolagus cuniculus. Kind of data set: Induction of […] effective refractory period prolongation in rabbit. The class given is functional. Summed up:
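Rabbits were dosed at 0.3, 1.0 and 3.0 mg/Kg. Effective refractory period was measured in atrium and ventricle, and blood pressure was recorded. The plasma concentration giving 20% atrial ERP prolongation (EC20) was calculated.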

The species entered for data set [16] is Oryctolagus cuniculus. Put plainly: Toxicity in rabbit assessed as increase in gastrointestinal motility. The class given is organism-based. The settings on record: in vivo.
The species named for data set [17] is Rattus norvegicus. Put plainly: Inhibition of rat GABAA central-type benzodiazepine receptor at 10 uM relative to control. In outline: as §2
The target in data set [18] is Cannabinoid receptor 1 (Homo sapiens) (UniProt P21554). Kind of data set: Inhibition of human CB1 receptor at 10 uM relative to control. Summed up:
as §1

For data set [19], the target named is Melanocyte-stimulating hormone receptor (Homo sapiens) (UniProt Q01726). Put plainly: Inhibition of human MC1 receptor at 10 uM relative to control. In outline:
as §1

Data set [20] deals with Mineralocorticoid receptor (Rattus norvegicus) (UniProt P22199). Put plainly: Inhibition of rat aldosterone receptor at 10 uM relative to control. Summed up: as §1
Data set [21] concerns the target Adenosine receptor A3 (Homo sapiens) (UniProt P0DMS8). Kind of data set: Inhibition of human adenosine A3 receptor at 10 uM relative to control. Summed up:
as §2

Data set [22] addresses Neuropeptide Y receptor type 1 (Homo sapiens) (UniProt P25929). Kind of data set: Inhibition of human NPY1-R at 10 uM relative to control. In outline: as §1
Data set [23] deals with B1 bradykinin receptor (Homo sapiens) (UniProt P46663). Kind of data set: Inhibition of human bradykinin B1 receptor at 10 uM relative to control. Summed up: as §1
Data set [24] concerns the target Calcitonin receptor (Homo sapiens) (UniProt P30988). Put plainly: Inhibition of human calcitonin receptor at 10 uM relative to control. Summed up: as §1

The structures appear in SMILES notation.

Androgen receptor (Rattus norvegicus), sequence (P15207 whole entry S389L): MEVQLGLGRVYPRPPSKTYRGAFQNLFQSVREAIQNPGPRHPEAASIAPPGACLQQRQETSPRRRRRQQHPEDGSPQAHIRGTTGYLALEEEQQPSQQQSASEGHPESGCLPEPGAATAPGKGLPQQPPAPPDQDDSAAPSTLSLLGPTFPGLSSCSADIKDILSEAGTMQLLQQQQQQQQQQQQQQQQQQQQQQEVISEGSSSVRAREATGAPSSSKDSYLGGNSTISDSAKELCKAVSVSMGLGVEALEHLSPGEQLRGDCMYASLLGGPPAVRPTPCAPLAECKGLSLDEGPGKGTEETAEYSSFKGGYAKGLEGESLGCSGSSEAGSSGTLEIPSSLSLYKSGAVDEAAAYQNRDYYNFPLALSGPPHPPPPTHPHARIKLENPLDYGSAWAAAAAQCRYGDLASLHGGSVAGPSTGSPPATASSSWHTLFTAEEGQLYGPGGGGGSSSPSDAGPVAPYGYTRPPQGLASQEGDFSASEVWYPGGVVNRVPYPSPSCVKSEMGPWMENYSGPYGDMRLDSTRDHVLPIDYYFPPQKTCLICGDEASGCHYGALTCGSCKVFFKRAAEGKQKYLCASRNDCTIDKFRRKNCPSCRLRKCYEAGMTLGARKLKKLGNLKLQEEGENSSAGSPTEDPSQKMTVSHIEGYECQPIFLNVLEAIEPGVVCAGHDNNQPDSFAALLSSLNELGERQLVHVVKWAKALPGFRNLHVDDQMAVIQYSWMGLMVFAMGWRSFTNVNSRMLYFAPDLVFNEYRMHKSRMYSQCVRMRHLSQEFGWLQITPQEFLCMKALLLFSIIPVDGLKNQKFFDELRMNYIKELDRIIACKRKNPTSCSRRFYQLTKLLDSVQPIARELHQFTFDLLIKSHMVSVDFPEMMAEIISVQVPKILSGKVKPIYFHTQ
5-hydroxytryptamine receptor 1B (Rattus norvegicus), sequence (P28564 whole entry): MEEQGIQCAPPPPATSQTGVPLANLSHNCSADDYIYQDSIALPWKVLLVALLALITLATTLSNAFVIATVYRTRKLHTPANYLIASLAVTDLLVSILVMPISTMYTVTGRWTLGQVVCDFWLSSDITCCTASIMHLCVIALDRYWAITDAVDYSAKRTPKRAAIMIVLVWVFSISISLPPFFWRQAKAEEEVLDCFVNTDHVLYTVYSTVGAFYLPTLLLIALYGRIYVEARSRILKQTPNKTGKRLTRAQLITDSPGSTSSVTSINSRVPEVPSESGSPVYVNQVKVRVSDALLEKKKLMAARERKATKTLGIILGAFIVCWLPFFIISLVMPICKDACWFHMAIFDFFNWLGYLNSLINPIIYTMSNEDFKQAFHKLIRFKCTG
Potassium voltage-gated channel subfamily A member 5, sequence (P22460 whole entry): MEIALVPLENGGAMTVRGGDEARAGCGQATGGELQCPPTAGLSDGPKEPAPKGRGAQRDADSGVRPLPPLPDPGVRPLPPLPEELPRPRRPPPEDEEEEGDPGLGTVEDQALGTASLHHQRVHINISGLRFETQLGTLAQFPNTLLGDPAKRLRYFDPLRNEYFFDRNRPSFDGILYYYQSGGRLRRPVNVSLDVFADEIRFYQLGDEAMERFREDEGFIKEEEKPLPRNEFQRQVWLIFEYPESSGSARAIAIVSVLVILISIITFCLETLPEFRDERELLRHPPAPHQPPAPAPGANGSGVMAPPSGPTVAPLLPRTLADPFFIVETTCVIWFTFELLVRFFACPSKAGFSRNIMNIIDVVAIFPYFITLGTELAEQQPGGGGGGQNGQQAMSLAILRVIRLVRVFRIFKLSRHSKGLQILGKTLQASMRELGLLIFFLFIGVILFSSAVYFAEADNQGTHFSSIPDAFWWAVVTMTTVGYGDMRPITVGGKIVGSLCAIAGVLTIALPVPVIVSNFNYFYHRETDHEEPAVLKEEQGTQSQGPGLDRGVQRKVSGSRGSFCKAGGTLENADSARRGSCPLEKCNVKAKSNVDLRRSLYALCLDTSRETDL
Mu-type opioid receptor (Homo sapiens), sequence (P35372 whole entry): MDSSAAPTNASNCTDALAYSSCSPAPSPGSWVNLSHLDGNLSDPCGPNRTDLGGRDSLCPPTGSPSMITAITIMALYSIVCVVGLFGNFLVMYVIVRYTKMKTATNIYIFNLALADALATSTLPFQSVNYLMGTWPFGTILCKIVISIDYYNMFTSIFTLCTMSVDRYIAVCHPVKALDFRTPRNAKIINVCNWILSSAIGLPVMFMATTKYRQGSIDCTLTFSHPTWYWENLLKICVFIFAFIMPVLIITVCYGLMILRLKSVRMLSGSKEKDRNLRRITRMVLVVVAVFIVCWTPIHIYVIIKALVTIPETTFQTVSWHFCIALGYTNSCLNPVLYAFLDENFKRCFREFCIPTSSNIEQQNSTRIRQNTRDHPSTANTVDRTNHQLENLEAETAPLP
Glucocorticoid receptor (Rattus norvegicus), sequence (P06536 whole entry): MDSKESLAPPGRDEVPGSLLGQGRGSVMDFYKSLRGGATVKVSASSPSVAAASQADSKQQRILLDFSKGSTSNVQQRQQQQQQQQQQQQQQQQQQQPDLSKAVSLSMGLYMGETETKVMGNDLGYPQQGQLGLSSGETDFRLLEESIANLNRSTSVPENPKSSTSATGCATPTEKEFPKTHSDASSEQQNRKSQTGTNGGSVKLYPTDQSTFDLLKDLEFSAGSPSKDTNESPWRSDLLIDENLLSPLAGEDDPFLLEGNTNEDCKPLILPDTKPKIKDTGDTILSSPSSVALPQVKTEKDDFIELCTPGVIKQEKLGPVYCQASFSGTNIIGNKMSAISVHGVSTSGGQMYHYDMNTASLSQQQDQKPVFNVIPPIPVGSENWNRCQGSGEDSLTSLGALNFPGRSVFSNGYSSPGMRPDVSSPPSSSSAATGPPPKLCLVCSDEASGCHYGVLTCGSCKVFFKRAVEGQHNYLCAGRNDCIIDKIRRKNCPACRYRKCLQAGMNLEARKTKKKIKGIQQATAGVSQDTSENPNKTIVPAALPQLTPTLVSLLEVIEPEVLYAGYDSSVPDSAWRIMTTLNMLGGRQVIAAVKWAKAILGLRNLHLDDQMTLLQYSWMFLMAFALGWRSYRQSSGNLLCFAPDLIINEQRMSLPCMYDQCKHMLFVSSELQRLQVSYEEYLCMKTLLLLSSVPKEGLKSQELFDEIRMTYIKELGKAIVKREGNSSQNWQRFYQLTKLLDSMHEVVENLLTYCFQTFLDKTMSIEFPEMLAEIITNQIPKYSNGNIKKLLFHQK
Neuropeptide Y receptor type 1 (Homo sapiens), sequence (P25929 whole entry): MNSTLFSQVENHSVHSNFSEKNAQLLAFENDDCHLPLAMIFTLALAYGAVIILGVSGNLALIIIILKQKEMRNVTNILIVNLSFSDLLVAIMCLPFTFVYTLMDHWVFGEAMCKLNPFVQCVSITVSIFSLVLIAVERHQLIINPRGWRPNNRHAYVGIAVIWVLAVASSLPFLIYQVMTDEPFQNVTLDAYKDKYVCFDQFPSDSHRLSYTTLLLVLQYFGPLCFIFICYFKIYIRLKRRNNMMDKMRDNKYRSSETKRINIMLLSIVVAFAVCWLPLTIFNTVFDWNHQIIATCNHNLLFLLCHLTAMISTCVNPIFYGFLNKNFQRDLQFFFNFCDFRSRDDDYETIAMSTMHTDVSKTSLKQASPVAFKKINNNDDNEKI

On to `COc1cccc2c1C(NC[C@]1(c3ccccc3)CC[C@H](O)CC1)=NS2(=O)=O`, for which the inhibition – broadly, the drop in the measured response relative to a control, in per cent – in data set [1] is 19%; in data set [2], 0%; in data set [3], 14%; in data set [4], -6%; in data set [5] it was -6%; in data set [6], 42%. The inhibition in data set [7] came out at 6%; in data set [8], 2%; in data set [10] it was 27%; in [17], 29%. In addition, in [9], the IC50 (commonly the concentration that inhibits the measured activity by half) is 34 nM. The half-life (usually the time in which the quantity being followed falls by half) in data set [11] is 5.1 h. For the same compound, the Vd in data set [12] came out at 3.2 L/kg. Also, the Activity in data set [13] is listed as 66%; in data set [16], “Toxic”. The compound further had a concentration at 5 min in data set [14] of 153 µM. In data set [15], the EC20 – broadly, the point of the concentration-response curve where the effect stands at 20% – is 600 nM.

As for `COc1cccc2c1C(NC[C@]1(c3ccccc3)CC[C@H](NC(=O)OC(C)C)CC1)=NS2(=O)=O`, the inhibition in data set [1] was 13%; in [2] it was 31%; in data set [3], 17%; in data set [4] it was 2%; in data set [5], -2%; in [6], 23%. For the same compound, the inhibition in data set [7] was 10%; in data set [8], 20%; in data set [18], -8%; in [19], -6%; in [20], 16%; in data set [21] it was 64%. For the same compound, the inhibition is 8% in [22]; -4% in [23]; 4% in [24]; 14% in data set [10]; 2% in data set [17]. Also, the IC50 in data set [9] was determined as 52 nM. This compound showed a half-life in data set [11] of 0.9 h. In addition, the Vd in data set [12] was determined as 0.3 L/kg. This compound yielded an Activity in data set [13] of 68%. In addition, in data set [14], the concentration at 5 min was found to be 38 µM. In [15], this compound returned an EC20 of less than 700 nM.
